Assay [1] deals with T1, Adenosine receptor A2a (Homo sapiens, UniProt P29274). The assay can be described thus: Binding affinity at human adenosine A2A receptor.
Assay [2] concerns the target T2, Adenosine receptor A1 (Homo sapiens, UniProt P30542).
T2 sequence (P30542 whole entry): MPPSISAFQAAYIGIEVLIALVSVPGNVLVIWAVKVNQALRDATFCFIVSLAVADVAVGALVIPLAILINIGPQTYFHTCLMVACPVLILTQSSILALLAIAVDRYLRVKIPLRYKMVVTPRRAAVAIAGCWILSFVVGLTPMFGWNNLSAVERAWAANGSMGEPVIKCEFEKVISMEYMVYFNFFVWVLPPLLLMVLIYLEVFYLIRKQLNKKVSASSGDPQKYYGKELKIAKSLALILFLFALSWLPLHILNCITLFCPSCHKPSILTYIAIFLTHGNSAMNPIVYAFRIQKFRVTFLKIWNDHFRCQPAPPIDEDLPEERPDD
The assay can be described thus: Binding affinity at human adenosine A1 receptor.

For assay [3], the target named is T1, Adenosine receptor A2a. As to the kind of experiment: Agonist activity at human recombinant adenosine A2A receptor expressed in CHO cells assessed as calcium mobilization by FLIPR assay. Format: functional, cell-based.
Assay [4] concerns Mus musculus. The assay can be described thus: Reversal of haloperidol-induced hypolocomotion in mouse at 30 mg/kg, ip. The format is functional, organism-based. More on the design: dose 30 mg/kg. In short, it runs like this:
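Haloperidol-induced hypolocomotion model in mice. Test compound was given intraperitoneally at 30 mg kg-1, and reversal of the reduced locomotion was assessed.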

Assay [5] has as its target T3, Adenosine receptor A2b (Homo sapiens, UniProt P29275).
T3 sequence (P29275 whole entry): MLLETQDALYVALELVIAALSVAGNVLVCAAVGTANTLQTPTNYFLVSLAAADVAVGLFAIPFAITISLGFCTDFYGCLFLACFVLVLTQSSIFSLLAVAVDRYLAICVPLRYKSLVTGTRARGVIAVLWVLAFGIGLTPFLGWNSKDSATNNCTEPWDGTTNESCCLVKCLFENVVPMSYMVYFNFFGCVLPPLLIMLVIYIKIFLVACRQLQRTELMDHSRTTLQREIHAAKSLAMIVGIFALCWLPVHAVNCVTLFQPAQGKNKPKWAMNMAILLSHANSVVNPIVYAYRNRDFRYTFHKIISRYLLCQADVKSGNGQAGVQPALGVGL
As to the kind of experiment: Binding affinity at human adenosine A2B receptor.

For assay [6], the target named is T4, Adenosine receptor A3 (Homo sapiens, UniProt P0DMS8).
T4 sequence (P0DMS8 whole entry): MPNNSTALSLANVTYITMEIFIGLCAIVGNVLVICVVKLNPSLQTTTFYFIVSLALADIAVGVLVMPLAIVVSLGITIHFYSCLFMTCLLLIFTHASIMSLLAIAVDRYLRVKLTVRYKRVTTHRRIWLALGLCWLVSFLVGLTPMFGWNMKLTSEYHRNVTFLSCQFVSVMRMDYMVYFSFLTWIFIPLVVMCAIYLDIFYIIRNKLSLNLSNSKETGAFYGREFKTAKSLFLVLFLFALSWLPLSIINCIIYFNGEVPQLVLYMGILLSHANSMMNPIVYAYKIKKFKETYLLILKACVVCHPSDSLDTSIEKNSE
The assay can be described thus: Binding affinity at human adenosine A3 receptor.

The test system of assay [7] is Mus musculus. As to the kind of experiment: Reversal of haloperidol-induced hypolocomotion in mouse at 10 mg/kg, sc. More on the design: dose 10 mg/kg. The format is functional, organism-based.

Results on 39 compounds are retold here after ChEMBL document CHEMBL1145612, “Antagonists of the human adenosine A2A receptor. Part 2: Design and synthesis of 4-arylthieno[3,2-d]pyrimidine derivatives” (Bioorg Med Chem Lett, 2008).

The source made the active and inactive calls. No cut-off for these calls is given here.

T1 sequence (P29274 whole entry): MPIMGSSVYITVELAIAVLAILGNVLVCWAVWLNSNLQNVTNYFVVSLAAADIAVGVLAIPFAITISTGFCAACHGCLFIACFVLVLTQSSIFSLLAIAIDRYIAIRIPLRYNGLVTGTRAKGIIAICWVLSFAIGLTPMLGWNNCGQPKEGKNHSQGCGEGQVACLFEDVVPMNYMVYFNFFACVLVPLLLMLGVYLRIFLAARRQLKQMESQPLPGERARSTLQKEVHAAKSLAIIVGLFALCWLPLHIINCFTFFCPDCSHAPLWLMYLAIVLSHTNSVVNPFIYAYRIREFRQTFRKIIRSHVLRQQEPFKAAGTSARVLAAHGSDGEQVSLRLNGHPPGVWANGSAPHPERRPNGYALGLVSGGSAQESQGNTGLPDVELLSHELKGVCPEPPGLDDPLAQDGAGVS

For `CNc1nc(-c2ccco2)c2sccc2n1`, the Ki in assay [1] amounted to 40 nM; in assay [2], 568 nM. For the same compound, the 50% effective concentration (EC50) in assay [3] was more than 10000 nM. The outcome in assay [4] was Active.

In the case of `CC(C)(C)c1nc(-c2nccs2)c2sccc2n1`, the results for the Ki in assay [1] and in assay [2] were 3.1 nM and 240 nM, respectively. In assay [3], the EC50 is more than 10000 nM. The outcome in assay [4] was inactive.

Regarding `Nc1nc(-c2nccs2)c2sccc2n1`, the Ki in assay [2] was determined as 675 nM. Besides, the EC50 in assay [3] is more than 10000 nM. Also, the outcome in assay [4] was Active.

In the case of `CN(C)c1nc(-c2cn[nH]c2)c2sccc2n1`, the Ki in assay [1] came out at 3080 nM; in assay [2], 5510 nM. In addition, the EC50 in assay [3] was more than 10000 nM.

As to `CCc1nc(-c2ccccn2)c2sccc2n1`, the figures for the Ki in assay [1] and in assay [2] were 13 nM and 917 nM, respectively. Moreover, in assay [3], the EC50 is more than 10000 nM. Moreover, the outcome in assay [4] was Active.

For the compound `Cc1ccc(-c2nc(N(C)C)nc3ccsc23)nc1`, the Ki amounted to 19 nM in assay [1] and 1260 nM in assay [2]. Also, the EC50 in assay [3] is more than 10000 nM. Further, in assay [4], the result was inactive.

Take `CCc1nc(-c2ccoc2)c2sccc2n1`: the Ki in assay [1] turned out to be 681 nM; in assay [2], 10000 nM. For the same compound, the EC50 in assay [3] was more than 10000 nM.

For the compound `c1csc(-c2nc(C3CC3)nc3ccsc23)n1`, the values for the Ki in assay [2], in assay [5] and in assay [6] were 259 nM, 910 nM and 945 nM, respectively. The result in assay [4] and in assay [7] was Active.

Turning to `OC[C@@H]1CCCN1c1nc(-c2nccs2)c2sccc2n1`, the Ki amounted to 14 nM in assay [2], 2480 nM in assay [5] and 456 nM in assay [6]. Besides, the outcome in assay [4] was Active.

`CCc1nc(-c2ccco2)c2sccc2n1`: the Ki amounted to 30 nM in assay [1] and 3210 nM in assay [2]. The EC50 in assay [3] was more than 10000 nM.

Regarding `CN(C)c1nc(-c2ncc[nH]2)c2sccc2n1`, the values for the Ki in assay [1] and in assay [2] were 299 nM and 5770 nM, respectively. In assay [3], the EC50 is more than 10000 nM. Further, in assay [4], the outcome was Active.

`CCc1nc(-c2cccs2)c2sccc2n1`: the Ki in assay [1] was 69 nM; in assay [2] it was 1470 nM. Besides, the EC50 in assay [3] is more than 10000 nM. Also, the outcome in assay [4] was inactive.

For the compound `CCc1nc(-c2nccs2)c2sccc2n1`, the Ki in assay [1] was 1.6 nM; in assay [2], 388 nM; in assay [5] it was 721 nM; in assay [6], 1810 nM. The EC50 in assay [3] was more than 10000 nM. Besides, the outcome in assay [4] was Active.

In assay [2], `CCc1nc(-c2cccc(C)n2)c2sccc2n1` had a Ki of 1270 nM. For the same compound, the outcome in assay [4] was inactive.

As for `OCCNc1nc(-c2nccs2)c2sccc2n1`, the results for the Ki in assay [1] and in assay [2] were 18 nM and 57 nM, respectively. For the same compound, in assay [3], the EC50 is more than 10000 nM. Further, the result in assay [4] was Active.

In the case of `CN(C)c1nc(-c2cc3ccccc3s2)c2sccc2n1`, the Ki in assay [1] is 1330 nM; in assay [2], 1260 nM. The EC50 in assay [3] was more than 10000 nM.

Regarding `OCCNc1nc(-c2cccs2)c2sccc2n1`, the Ki in assay [1] is 172 nM; in assay [2], 401 nM. Further, in assay [3], the EC50 is more than 10000 nM. Besides, in assay [4], the result was Active.

Regarding `CCc1nc(-n2nccn2)c2sccc2n1`, the Ki is 779 nM in assay [1] and 4940 nM in assay [2]. In assay [3], the EC50 was more than 10000 nM.

With `CN(C)c1nc(-c2ccco2)c2sccc2n1`, the inhibition constant Ki in assay [1] was 60 nM; in assay [2], 2200 nM. In assay [3], the EC50 was more than 10000 nM. In addition, in assay [4], the result was Active.

Consider `CC(C)c1nc(-c2nccs2)c2sccc2n1`, for which the Ki in assay [1] was determined as 1.4 nM; in assay [2], 208 nM; in assay [5] it was 865 nM; in assay [6], 476 nM. Moreover, the EC50 in assay [3] is more than 10000 nM. In addition, the outcome in assay [4] was Active.

With `Nc1nc(-c2ccco2)c2sccc2n1`, the EC50 in assay [3] is more than 10000 nM. In addition, in assay [4], the result was Active.

Take `CN(C)c1nc(-c2ccccn2)c2sccc2n1`: the Ki in assay [1] amounted to 26 nM; in assay [2] it was 1590 nM. Besides, the EC50 in assay [3] was more than 10000 nM.

In the case of `CCNc1nc(-c2cccs2)c2sccc2n1`, the Ki in assay [1] was 154 nM; in assay [2], 813 nM. Further, the EC50 in assay [3] was more than 10000 nM. Besides, the outcome in assay [4] was inactive.

On to `CCc1nc(-c2ncc[nH]2)c2sccc2n1`, for which the Ki in assay [1] was determined as 142 nM; in assay [2] it was 5530 nM. Besides, the EC50 in assay [3] is more than 10000 nM. Also, the outcome in assay [4] was Active.

Take `CCNc1nc(-c2ccco2)c2sccc2n1`: the Ki worked out at 58 nM in assay [1] and 375 nM in assay [2]. The EC50 in assay [3] was more than 10000 nM. For the same compound, the outcome in assay [4] was Active.

On to `CN(C)c1nc(-c2cccs2)c2sccc2n1`, for which the Ki amounted to 55 nM in assay [1] and 1960 nM in assay [2]. Moreover, the EC50 in assay [3] is more than 10000 nM. Also, the outcome in assay [4] was inactive.

`CCc1nc(-c2nc(C)cs2)c2sccc2n1`: the Ki in assay [1] came to 2.1 nM; in assay [2], 413 nM. Also, the EC50 in assay [3] is more than 10000 nM. Further, in assay [4], the result was Active.

On to `Clc1nc(-c2nccs2)c2sccc2n1`, for which the Ki in assay [1] came out at 20 nM; in assay [2], 615 nM. The EC50 in assay [3] was more than 10000 nM.

Consider `CN(C)c1nc(-c2ccoc2)c2sccc2n1`, for which the results for the Ki in assay [1] and in assay [2] were 748 nM and 3470 nM, respectively. Further, the EC50 in assay [3] is more than 10000 nM.

In assay [2], `OC[C@H]1CCCN1c1nc(-c2nccs2)c2sccc2n1` displayed a Ki of 250 nM. For the same compound, in assay [4], the outcome was Active.

For the compound `CN(C)c1nc(-c2nccn2C)c2sccc2n1`, the inhibition constant Ki in assay [1] turned out to be 14 nM; in assay [2], 1100 nM. Moreover, the EC50 in assay [3] was more than 10000 nM. Also, the outcome in assay [4] was inactive.

On to `Cc1cnc(-c2nc(N(C)C)nc3ccsc23)s1`, for which the Ki in assay [1] came out at 5.7 nM; in assay [2], 908 nM. Moreover, the EC50 in assay [3] is more than 10000 nM. Further, the result in assay [4] was inactive.

`Cc1csc(-c2nc(N(C)C)nc3ccsc23)n1` yielded a Ki in assay [2] of 303 nM. Also, in assay [4], the outcome was Active.

In the case of `Clc1nc(-c2cccs2)c2sccc2n1`, the Ki in assay [1] is 391 nM; in assay [2], 2040 nM. In addition, in assay [3], the EC50 was more than 10000 nM. Further, the outcome in assay [4] was inactive.

As for `CN(C)c1nc(-c2nccs2)c2sccc2n1`, the Ki was 2.3 nM in assay [1], 366 nM in assay [2], 1560 nM in assay [5] and 1760 nM in assay [6]. Moreover, in assay [3], the EC50 is more than 10000 nM. Besides, the outcome in assay [4] was Active.

Regarding `OCCNc1nc(-c2ccco2)c2sccc2n1`, the results for the Ki in assay [1] and in assay [2] were 203 nM and 868 nM, respectively. The EC50 in assay [3] was more than 10000 nM. The result in assay [4] was inactive.

In the case of `COc1nc(-c2cccs2)c2sccc2n1`, the values for the Ki in assay [1] and in assay [2] were 444 nM and 1590 nM, respectively. In assay [3], the EC50 was more than 10000 nM. In addition, in assay [4], the result was inactive.

With `CN(C)c1nc(-c2cnccn2)c2sccc2n1`, the figures for the Ki in assay [1] and in assay [2] were 81 nM and 990 nM, respectively. The EC50 in assay [3] was more than 10000 nM. For the same compound, in assay [4], the result was inactive.

As for `Cc1nc(-c2nc(N(C)C)nc3ccsc23)sc1C`, the results for the Ki in assay [1] and in assay [2] were 6.6 nM and 254 nM, respectively. In addition, in assay [3], the EC50 is more than 10000 nM. The outcome in assay [4] was inactive.
